Consider 18 molecules from ChEMBL document CHEMBL1127551, “(6,7-Diaryldihydropyrrolizin-5-yl)acetic acids, a novel class of potent dual inhibitors of both cyclooxygenase and 5-lipoxygenase” (J Med Chem, 1994).

pIC50: −log10 of the molar value.

For assay [1], the target named is T1, Arachidonate 5-lipoxygenase (Bos taurus, UniProt Q9BEG3).
T1 sequence (Q9BEG3 whole entry): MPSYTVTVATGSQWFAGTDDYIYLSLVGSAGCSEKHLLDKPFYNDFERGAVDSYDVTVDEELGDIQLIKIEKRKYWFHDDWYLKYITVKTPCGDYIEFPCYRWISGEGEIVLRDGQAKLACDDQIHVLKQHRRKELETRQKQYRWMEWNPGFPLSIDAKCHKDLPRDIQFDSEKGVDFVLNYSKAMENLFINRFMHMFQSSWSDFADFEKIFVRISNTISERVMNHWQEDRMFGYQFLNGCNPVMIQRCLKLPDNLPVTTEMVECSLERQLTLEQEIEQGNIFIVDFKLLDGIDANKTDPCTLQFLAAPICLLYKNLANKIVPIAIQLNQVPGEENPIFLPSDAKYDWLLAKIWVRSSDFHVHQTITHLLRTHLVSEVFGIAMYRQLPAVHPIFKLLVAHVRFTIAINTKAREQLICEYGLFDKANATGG
The assay can be described thus: Inhibition of 5-lipoxygenase in bovine PMNL cell assay. The class given is cell-based. In a few lines: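 Intact polymorphonuclear leukocytes isolated from fresh bovine blood by ficoll gradient centrifugation. Cells incubated with test compound, then stimulated with Ca-ionophore A 23187. IC50 taken as the average of at least two determinations.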

In the next assay the target is T2, Cyclooxygenase (Bos taurus, UniProt O62664+O62698).
T2 sequence (O62664 whole entry): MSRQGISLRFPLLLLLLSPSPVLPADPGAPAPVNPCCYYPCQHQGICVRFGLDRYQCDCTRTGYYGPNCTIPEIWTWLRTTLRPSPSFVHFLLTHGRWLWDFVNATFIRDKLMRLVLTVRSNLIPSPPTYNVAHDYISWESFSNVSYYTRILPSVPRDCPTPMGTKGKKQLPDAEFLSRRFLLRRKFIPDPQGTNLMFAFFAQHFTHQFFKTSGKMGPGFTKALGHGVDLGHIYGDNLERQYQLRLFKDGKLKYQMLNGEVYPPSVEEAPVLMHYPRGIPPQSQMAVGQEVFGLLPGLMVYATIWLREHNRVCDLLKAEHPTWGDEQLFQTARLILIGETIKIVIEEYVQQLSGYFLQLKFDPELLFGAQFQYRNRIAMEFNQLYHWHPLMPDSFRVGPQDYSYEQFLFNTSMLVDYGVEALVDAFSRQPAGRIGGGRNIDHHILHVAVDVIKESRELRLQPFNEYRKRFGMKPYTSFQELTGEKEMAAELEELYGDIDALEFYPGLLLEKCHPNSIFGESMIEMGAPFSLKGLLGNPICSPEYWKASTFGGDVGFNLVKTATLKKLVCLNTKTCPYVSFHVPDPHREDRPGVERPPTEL
T2 sequence (O62698 whole entry): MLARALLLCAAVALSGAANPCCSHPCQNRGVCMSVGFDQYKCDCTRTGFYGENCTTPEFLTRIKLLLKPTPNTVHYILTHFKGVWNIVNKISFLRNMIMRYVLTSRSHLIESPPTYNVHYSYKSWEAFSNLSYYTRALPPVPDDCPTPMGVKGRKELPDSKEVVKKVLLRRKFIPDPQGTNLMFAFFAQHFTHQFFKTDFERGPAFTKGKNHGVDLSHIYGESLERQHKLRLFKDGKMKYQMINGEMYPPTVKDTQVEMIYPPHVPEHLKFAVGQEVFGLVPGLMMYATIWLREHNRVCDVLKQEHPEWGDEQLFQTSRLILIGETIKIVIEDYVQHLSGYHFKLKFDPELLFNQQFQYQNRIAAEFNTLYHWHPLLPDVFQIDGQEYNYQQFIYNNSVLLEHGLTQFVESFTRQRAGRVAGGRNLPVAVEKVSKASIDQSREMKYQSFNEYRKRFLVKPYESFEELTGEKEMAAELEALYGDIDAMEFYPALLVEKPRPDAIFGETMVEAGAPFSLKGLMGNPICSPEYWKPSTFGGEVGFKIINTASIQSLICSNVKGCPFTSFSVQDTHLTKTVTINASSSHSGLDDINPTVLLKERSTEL
Nature of the assay: Inhibition of Prostaglandin G/H synthase in bovine thrombocyte intact cell assay. The method, boiled down: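 Intact thrombocytes isolated from fresh bovine blood by ficoll gradient centrifugation. Cells incubated with test compound, then stimulated with Ca-ionophore A 23187. IC50 taken as the average of at least two determinations.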

The target in assay [2] is T3, Polyunsaturated fatty acid 5-lipoxygenase (Homo sapiens, UniProt P09917).
T3 sequence (P09917 whole entry): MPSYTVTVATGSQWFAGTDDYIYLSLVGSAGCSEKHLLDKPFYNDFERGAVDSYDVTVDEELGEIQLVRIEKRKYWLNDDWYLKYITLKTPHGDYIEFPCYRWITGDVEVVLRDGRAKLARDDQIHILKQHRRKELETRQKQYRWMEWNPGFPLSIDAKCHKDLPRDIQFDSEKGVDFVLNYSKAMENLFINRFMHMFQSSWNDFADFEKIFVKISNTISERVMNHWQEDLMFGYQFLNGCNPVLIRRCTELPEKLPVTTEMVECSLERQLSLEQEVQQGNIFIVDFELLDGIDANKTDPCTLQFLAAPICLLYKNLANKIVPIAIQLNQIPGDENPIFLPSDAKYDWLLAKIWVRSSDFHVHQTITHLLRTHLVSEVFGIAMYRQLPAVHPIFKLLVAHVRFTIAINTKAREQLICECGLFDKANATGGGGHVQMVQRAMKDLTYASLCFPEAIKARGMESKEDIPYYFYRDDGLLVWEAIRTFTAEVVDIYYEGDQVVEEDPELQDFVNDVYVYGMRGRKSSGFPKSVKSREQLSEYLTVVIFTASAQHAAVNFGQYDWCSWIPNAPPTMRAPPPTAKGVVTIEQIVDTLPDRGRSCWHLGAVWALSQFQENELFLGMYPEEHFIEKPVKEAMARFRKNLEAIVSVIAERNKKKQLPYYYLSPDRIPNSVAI
Nature of the assay: Inhibition of human 5-lipoxygenase in human cells. The assay is classed as cell-based. The method, boiled down: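 Intact PMNL isolated by Ficoll gradient centrifugation from fresh human blood; cells incubated with test compound, then stimulated with Ca-ionophore A 23187; 5-LO inhibition expressed as IC50.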

On to `CC1(C)Cc2c(-c3ccccc3)c(-c3ccc(N)cc3)c(CC(=O)O)n2C1`, for which, in assay [1], the negative-log IC50 (pIC50) (in general, the negative decadic logarithm of the IC50, by convention in mol/L) was 5.22. The IC50 (usually the midpoint of a concentration-inhibition curve) against Cyclooxygenase came out at 1 µM.

The molecule `CC1(C)Cc2c(-c3ccccc3)c(-c3ccc([N+](=O)[O-])cc3)c(CC(=O)O)n2C1` gave a pIC50 in assay [1] of 5.82. Also, at Cyclooxygenase, the IC50 worked out at 0.03 µM.

In turn, `O=C(O)Cc1c(-c2ccc(Cl)cc2)c(-c2ccccc2)c2n1CCC2` gave a negative-log IC50 (pIC50) in assay [1] of 5.80. On Cyclooxygenase, the 50% inhibitory concentration (IC50) stood at 2 µM.

In assay [1], `CC(=O)Nc1ccc(-c2c(-c3ccccc3)c3n(c2CC(=O)O)CC(C)(C)C3)cc1` had a negative-log IC50 (pIC50) of 5.00. For the same molecule, at Cyclooxygenase, the IC50 came out at 0.8 µM.

The molecule `CC1(C)Cc2c(-c3ccccc3)c(-c3ccc(F)cc3)c(CC(=O)O)n2C1` gave a pIC50 in assay [1] of less than 5.00. The molecule also registered an IC50 at Cyclooxygenase of 3.2 µM.

Consider `CC1(C)Cc2c(-c3ccccc3)c(-c3cccc(Cl)c3)c(CC(=O)O)n2C1`, for which, in assay [1], the pIC50 was 5.77. Besides, the IC50 on Cyclooxygenase was found to be 3.6 µM.

`CC1(C)Cc2c(-c3ccccc3)c(-c3ccc(Cl)c(Cl)c3)c(CC(=O)O)n2C1` had a pIC50 in assay [1] of 5.77. Besides, the IC50 at Cyclooxygenase was 4.5 µM.

`CC1(C)Cc2c(-c3ccccc3)c(-c3ccc(Cl)c(Cl)c3Cl)c(CC(=O)O)n2C1`: the negative logarithm of the IC50 (pIC50) in assay [1] was 5.74. In addition, the IC50 against Cyclooxygenase was determined as 12 µM.

In assay [1], `CC1(C)Cc2c(-c3ccccc3)c(-c3ccccc3)c(CC(=O)O)n2C1` gave a pIC50 of 5.40. Besides, the half-inhibitory concentration (IC50) against Cyclooxygenase came to 0.1 µM.

The molecule `CC1(C)Cc2c(-c3ccccc3)c(-c3ccc(O)cc3)c(CC(=O)O)n2C1` had a pIC50 in assay [1] of 5.11. The same molecule gave an IC50 against Cyclooxygenase of 1.6 µM.

For the molecule `CC1(C)Cc2c(-c3ccccc3)c(-c3ccc(Oc4ccccc4)cc3)c(CC(=O)O)n2C1`, the negative logarithm of the IC50 (pIC50) in assay [1] was 5.80. Besides, the IC50 at Cyclooxygenase is 2 µM.

The molecule `CC1(C)Cc2c(-c3ccccc3)c(-c3cc(Cl)ccc3Cl)c(CC(=O)O)n2C1` showed a negative logarithm of the IC50 (pIC50) in assay [1] of 5.37. At Cyclooxygenase, this molecule displayed an IC50 of 12 µM.

Consider `CC1(C)Cc2c(-c3ccccc3)c(-c3ccc(Cl)cc3Cl)c(CC(=O)O)n2C1`, for which the negative logarithm of the IC50 (pIC50) in assay [1] is 5.68. The concentration for half-maximal inhibition (IC50) against Cyclooxygenase amounted to 18 µM.

Regarding `COc1ccc(-c2c(-c3ccccc3)c3n(c2CC(=O)O)CC(C)(C)C3)cc1`, the negative-log IC50 (pIC50) in assay [1] is 6.62. The half-maximal inhibitory concentration (IC50) on Cyclooxygenase is 0.1 µM.

`CC1(C)Cc2c(-c3ccccc3)c(-c3ccccc3Cl)c(CC(=O)O)n2C1` showed a negative-log IC50 (pIC50) in assay [1] of 5.36. The 50% inhibitory concentration (IC50) against Cyclooxygenase was found to be 61 µM.

`CC1(C)Cc2c(-c3ccc(Cl)cc3)c(-c3ccccc3)c(CC(=O)O)n2C1` gave a pIC50 in assay [1] of 5.28. For the same molecule, the IC50 on Cyclooxygenase is 3.4 µM.

`CC1(C)Cc2c(-c3ccccc3)c(-c3ccc(C(C)(C)C)cc3)c(CC(=O)O)n2C1` gave a pIC50 in assay [1] of 6.74. This molecule registered a half-maximal inhibitory concentration (IC50) at Cyclooxygenase of 20 µM.

Turning to `CC1(C)Cc2c(-c3ccccc3)c(-c3ccc(Cl)cc3)c(CC(=O)O)n2C1` [LICOFELONE], the values for the pIC50 in assay [1] and in assay [2] were 6.74 and 6.64, respectively. In addition, the IC50 against Cyclooxygenase was found to be 0.21 µM.
